Measured values: ChEMBL document CHEMBL3596195, “Novel cajaninstilbene acid derivatives as antibacterial agents” (Eur J Med Chem, 2015)
Values after ≈ are worked out from the molar mass of the structure shown.

Columns and labels:
[1] = test system: Proteus vulgaris; assay: Antibacterial activity against Proteus vulgaris ATCC49101 assessed as bacterial growth inhibition after 24 hrs by broth dilution method; format: functional; conditions: ATCC49101, 24 h
[2] = test system: Escherichia coli; assay: Antibacterial activity against Escherichia coli ATCC25922 assessed as bacterial growth inhibition after 24 hrs by broth dilution method; format: functional; conditions: ATCC25922, 24 h
[3] = test system: Staphylococcus aureus; assay: Antibacterial activity against Staphylococcus aureus ATCC25923 assessed as bacterial growth inhibition after 24 hrs by broth dilution method; format: functional; conditions: ATCC25923, 24 h
[4] = test system: Staphylococcus aureus; assay: Antibacterial activity against methicillin-resistant Staphylococcus aureus ATCC43300 assessed as bacterial growth inhibition after 24 hrs by broth dilution method; format: functional; conditions: ATCC43300, 24 h
[5] = Selectivity index, ratio of IC50 for mouse RAW264.7 cells to MIC for methicillin-resistant Staphylococcus aureus ATCC51033; format: toxicity; conditions: read-out: Selectivity Index
Summary of the method: (§1)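 SI = IC50 in mouse RAW 264.7 macrophages divided by broth-dilution MIC. For cytotoxicity, cells in DMEM/10% FBS/2 mM L-glutamine were seeded at 10,000/well for 12 h. They were then dosed across a concentration gradient in 1% FBS medium with DMSO below 0.1% for 72 h. Read-out was MTT, absorbance 562 nm, 4 wells × at least 3 runs.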

[6] = test system: Staphylococcus aureus; assay: Ratio of penicillin MIC to compound MIC for Staphylococcus aureus ATCC25923 after 24 hrs by broth dilution method; format: functional
[7] = test system: Staphylococcus aureus; assay: Antibacterial activity against methicillin-resistant Staphylococcus aureus ATCC523512 assessed as bacterial growth inhibition after 24 hrs by broth dilution method; format: functional; conditions: ATCC523512, 24 h
[8] = test system: Staphylococcus aureus; assay: Antibacterial activity against methicillin-resistant Staphylococcus aureus ATCC510019 assessed as bacterial growth inhibition after 24 hrs by broth dilution method; format: functional; conditions: ATCC510019, 24 h
[9] = test system: Staphylococcus aureus; assay: Antibacterial activity against methicillin-resistant Staphylococcus aureus ATCC62202 assessed as bacterial growth inhibition after 24 hrs by broth dilution method; format: functional; conditions: ATCC62202, 24 h
[10] = test system: Staphylococcus aureus; assay: Antibacterial activity against methicillin-resistant Staphylococcus aureus ATCC513045 assessed as bacterial growth inhibition after 24 hrs by broth dilution method; format: functional; conditions: ATCC513045, 24 h
[11] = Selectivity index, ratio of IC50 for mouse RAW264.7 cells to MIC for methicillin-resistant Staphylococcus aureus ATCC43300; format: toxicity; conditions: read-out: Selectivity Index; summary of the method: as §1
[12] = test system: Staphylococcus aureus; assay: Antibacterial activity against methicillin-resistant Staphylococcus aureus ATCC515992 assessed as bacterial growth inhibition after 24 hrs by broth dilution method; format: functional; conditions: ATCC515992, 24 h
[13] = test system: Staphylococcus epidermidis; assay: Ratio of penicillin MIC to compound MIC for Staphylococcus epidermidis ATCC12228 after 24 hrs by broth dilution method; format: functional
Summary of the method: (§2)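 MICs came from broth double dilution from 256 µg/mL in 5×10^5 cells/mL culture, 37 °C, 24 h, read visually as the lowest concentration without turbidity. The ratio is the reference antibiotic's MIC over the compound's MIC.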

[14] = test system: Staphylococcus epidermidis; assay: Antibacterial activity against Staphylococcus epidermidis ATCC12228 assessed as bacterial growth inhibition after 24 hrs by broth dilution method; format: functional; conditions: ATCC12228, 24 h
[15] = test system: Staphylococcus aureus; assay: Antibacterial activity against methicillin-resistant Staphylococcus aureus ATCC52056 assessed as bacterial growth inhibition after 24 hrs by broth dilution method; format: functional; conditions: ATCC52056, 24 h
[16] = Selectivity index, ratio of IC50 for mouse RAW264.7 cells to MIC for methicillin-resistant Staphylococcus aureus ATCC510019; format: toxicity; conditions: read-out: Selectivity Index; summary of the method: as §1
[17] = test system: Pseudomonas aeruginosa; assay: Antibacterial activity against Pseudomonas aeruginosa ATCC2785 assessed as bacterial growth inhibition after 24 hrs by broth dilution method; format: functional; conditions: ATCC2785, 24 h
[18] = Selectivity index, ratio of IC50 for mouse RAW264.7 cells to MIC for methicillin-resistant Staphylococcus aureus ATCC513045; format: toxicity; conditions: read-out: Selectivity Index; summary of the method: as §1
[19] = test system: Staphylococcus aureus; assay: Antibacterial activity against methicillin-resistant Staphylococcus aureus ATCC51033 assessed as bacterial growth inhibition after 24 hrs by broth dilution method; format: functional; conditions: ATCC51033, 24 h
[20] = test system: RAW264.7; assay: Cytotoxicity against mouse RAW264.7 cells assessed as inhibition of cell viability after 72 hrs by MTT assay; format: cell-based; conditions: RAW264.7, 72 h
Summary of the method: (§3)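 Mouse RAW 264.7 macrophages grown in DMEM with 10% FBS, 2 mM L-glutamine and penicillin/streptomycin at 37 °C, 5% CO2. Seeded at 10,000 cells/well for 12 h. Compound diluted 1000× from DMSO stock into 1% FBS medium (DMSO under 0.1%), over a concentration gradient, 72 h exposure. MTT formazan dissolved in DMSO for 45 min, absorbance read at 562 nm. Quadruplicate wells, at least three runs (N = 12).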

[21] = Selectivity index, ratio of IC50 for mouse RAW264.7 cells to MIC for methicillin-resistant Staphylococcus aureus ATCC62202; format: toxicity; conditions: read-out: Selectivity Index; summary of the method: as §1
[22] = test system: Staphylococcus aureus; assay: Antibacterial activity against methicillin-resistant Staphylococcus aureus ATCC425055 assessed as bacterial growth inhibition after 24 hrs by broth dilution method; format: functional; conditions: ATCC425055, 24 h
[23] = Selectivity index, ratio of IC50 for mouse RAW264.7 cells to MIC for Staphylococcus epidermidis ATCC12228; format: toxicity; conditions: read-out: Selectivity Index; summary of the method: as §1
[24] = Selectivity index, ratio of IC50 for mouse RAW264.7 cells to MIC for Staphylococcus aureus ATCC25923; format: toxicity; conditions: read-out: Selectivity Index; summary of the method: as §1
[25] = Selectivity index, ratio of IC50 for mouse RAW264.7 cells to MIC for methicillin-resistant Staphylococcus aureus ATCC523512; format: toxicity; conditions: read-out: Selectivity Index; summary of the method: as §1
[26] = Selectivity index, ratio of IC50 for mouse RAW264.7 cells to MIC for methicillin-resistant Staphylococcus aureus ATCC52056; format: toxicity; conditions: read-out: Selectivity Index; summary of the method: as §1
[27] = Selectivity index, ratio of IC50 for mouse RAW264.7 cells to MIC for Bacillus subtilis ATCC6633; format: toxicity; conditions: read-out: Selectivity Index; summary of the method: as §1
[28] = Selectivity index, ratio of IC50 for mouse RAW264.7 cells to MIC for methicillin-resistant Staphylococcus aureus ATCC515992; format: toxicity; summary of the method: as §1
[29] = Cytotoxicity against mouse RAW264.7 cells assessed as cell viability at 8 ug/ml after 72 hrs by MTT assay; format: cell-based; conditions: read-out: Activity; summary of the method: as §3
[30] = test system: Staphylococcus aureus; assay: Ratio of norfloxacin MIC to compound MIC for Staphylococcus aureus ATCC25923 after 24 hrs by broth dilution method; format: functional; summary of the method: as §2
[31] = test system: Bacillus subtilis; assay: Antibacterial activity against Bacillus subtilis ATCC6633 assessed as bacterial growth inhibition after 24 hrs by broth dilution method; format: functional; conditions: ATCC6633, 24 h
[32] = Selectivity index, ratio of IC50 for mouse RAW264.7 cells to MIC for methicillin-resistant Staphylococcus aureus ATCC425055; format: toxicity; conditions: read-out: Selectivity Index; summary of the method: as §1
[33] = test system: Bacillus subtilis; assay: Ratio of norfloxacin MIC to compound MIC for Bacillus subtilis ATCC6633 after 24 hrs by broth dilution method; format: functional

Compound | MIC [1] | MIC [2] | MIC [3] | MIC [4] | selectivity ratio [5] | Ratio [6] | MIC [7] | MIC [8] | MIC [9] | MIC [10] | MIC [12] | MIC [14] | MIC [15] | selectivity ratio [16] | MIC [17] | MIC [19] | IC50 [20] | selectivity ratio [21] | MIC [22] | selectivity ratio [24] | also measured
COc1cc(/C=C/c2ccc(C(F)(F)F)cc2)c(C(=O)O)c(O)c1CC=C(C)C | > 64 µg/mL | > 128 µg/mL | 2 µg/mL (≈ 4.92 µM) | 2 µg/mL (≈ 4.92 µM) | 12.9 | 1 | 0.5 µg/mL (≈ 1.23 µM) | 2 µg/mL (≈ 4.92 µM) | 0.5 µg/mL (≈ 1.23 µM) | 8 µg/mL (≈ 19.7 µM) | 0.5 µg/mL (≈ 1.23 µM) | 2 µg/mL (≈ 4.92 µM) | 4 µg/mL (≈ 9.84 µM) | 12.9 | > 64 µg/mL | 1 µg/mL (≈ 2.46 µM) | 25.7 µg/mL (≈ 63.3 µM) | 12.9 | 0.5 µg/mL (≈ 1.23 µM) | 12.9 | selectivity ratio [11]: 12.9; Ratio [13]: 64; selectivity ratio [18]: 12.9; selectivity ratio [23]: 12.9; selectivity ratio [25]: 12.9; selectivity ratio [26]: 6.43; selectivity ratio [27]: 12.9; selectivity ratio [28]: 51.4; viability at 72 h, 8 ug/ml [29]: 90.6%; Ratio [30]: 8; MIC [31]: 1 µg/mL (≈ 2.46 µM); selectivity ratio [32]: 12.9
COc1cc(/C=C/c2ccc(F)cc2F)c(C(=O)O)c(O)c1CC=C(C)C | > 64 µg/mL | > 128 µg/mL | 1 µg/mL (≈ 2.67 µM) | 2 µg/mL (≈ 5.34 µM) | 46.5 | 64 | 2 µg/mL (≈ 5.34 µM) | 2 µg/mL (≈ 5.34 µM) | 1 µg/mL (≈ 2.67 µM) | 2 µg/mL (≈ 5.34 µM) | 1 µg/mL (≈ 2.67 µM) | 0.5 µg/mL (≈ 1.34 µM) | 2 µg/mL (≈ 5.34 µM) | 23.3 | > 64 µg/mL | 1 µg/mL (≈ 2.67 µM) | 46.5 µg/mL (≈ 124 µM) | 46.5 | 0.5 µg/mL (≈ 1.34 µM) | 46.5 | Ratio [33]: 8; selectivity ratio [26]: 23.3; selectivity ratio [28]: 46.5; viability at 72 h, 8 ug/ml [29]: 94.4%; MIC [31]: 2 µg/mL (≈ 5.34 µM)
